The source of these data is ChEMBL document CHEMBL5705888, “Substrate specificity and inhibitors of LRRK2, a protein kinase mutated in Parkinson's disease” (Biochem J, 2009).

In test [1] the target is Rho-associated protein kinase 2 (Homo sapiens, UniProt O75116). As to the kind of experiment: Inhibition of ROCK2 in human Flp-In-T-REx-293 cells harboring GFP-tagged constitutively active G14V-Rho mutant assessed as inhibition of MYPT phosphorylation at Thr850 at 10 uM incubated for 1 hr by immunoblot analysis. Format: cell-based. A digest of the protocol: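 Flp-In T-REx cells carrying GFP-tagged G14V-Rho were induced with 1 μg/ml doxycycline in the medium. Seven hours after induction, cells were treated with 10 μM inhibitor for 1 h. They were then lysed directly in SDS lysis buffer and run on 4–12% gels. Blots were probed with anti-MYPT pThr850 (1 μg/ml in 5% BSA/TBST), followed by HRP secondary and ECL detection.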
Chain of Rho-associated protein kinase 2 (O75116 whole entry, looked up): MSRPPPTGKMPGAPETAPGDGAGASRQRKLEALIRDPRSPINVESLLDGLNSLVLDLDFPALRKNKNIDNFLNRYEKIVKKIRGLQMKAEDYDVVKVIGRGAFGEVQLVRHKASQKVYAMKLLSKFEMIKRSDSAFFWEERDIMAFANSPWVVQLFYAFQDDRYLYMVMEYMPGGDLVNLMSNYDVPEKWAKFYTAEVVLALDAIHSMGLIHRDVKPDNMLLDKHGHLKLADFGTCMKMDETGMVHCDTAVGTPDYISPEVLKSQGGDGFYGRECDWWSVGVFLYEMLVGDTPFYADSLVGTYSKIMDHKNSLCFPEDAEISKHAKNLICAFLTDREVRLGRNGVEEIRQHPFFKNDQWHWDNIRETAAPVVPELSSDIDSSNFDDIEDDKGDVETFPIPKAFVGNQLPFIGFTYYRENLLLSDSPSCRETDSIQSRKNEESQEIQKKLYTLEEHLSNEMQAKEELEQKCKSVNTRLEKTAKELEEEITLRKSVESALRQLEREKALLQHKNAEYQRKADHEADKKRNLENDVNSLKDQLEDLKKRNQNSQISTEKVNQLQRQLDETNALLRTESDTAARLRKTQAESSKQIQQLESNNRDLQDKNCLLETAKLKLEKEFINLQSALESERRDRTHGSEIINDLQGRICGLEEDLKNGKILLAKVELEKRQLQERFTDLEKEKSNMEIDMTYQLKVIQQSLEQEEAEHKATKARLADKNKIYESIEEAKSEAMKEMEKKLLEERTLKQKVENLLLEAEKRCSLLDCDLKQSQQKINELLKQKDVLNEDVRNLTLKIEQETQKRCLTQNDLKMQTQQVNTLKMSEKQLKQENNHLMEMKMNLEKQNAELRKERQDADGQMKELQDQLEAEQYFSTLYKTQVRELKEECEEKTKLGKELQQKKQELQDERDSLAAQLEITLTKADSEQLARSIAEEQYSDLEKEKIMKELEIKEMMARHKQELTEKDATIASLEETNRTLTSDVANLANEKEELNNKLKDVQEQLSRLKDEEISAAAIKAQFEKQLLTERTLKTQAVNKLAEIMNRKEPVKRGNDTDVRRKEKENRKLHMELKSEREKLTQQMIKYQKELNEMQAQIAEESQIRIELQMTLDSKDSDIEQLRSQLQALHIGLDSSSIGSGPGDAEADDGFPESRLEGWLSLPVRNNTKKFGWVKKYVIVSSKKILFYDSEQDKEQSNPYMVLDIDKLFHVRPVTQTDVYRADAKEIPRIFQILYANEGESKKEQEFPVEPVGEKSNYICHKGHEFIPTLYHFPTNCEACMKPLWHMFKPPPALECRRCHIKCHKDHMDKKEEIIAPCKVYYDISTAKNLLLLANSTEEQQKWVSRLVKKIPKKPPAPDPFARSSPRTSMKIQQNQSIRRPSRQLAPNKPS
(Immunoblotting shows a protein as a band on a membrane.)

The target of test [2] is Leucine-rich repeat serine/threonine-protein kinase 2 (Homo sapiens, UniProt Q5S007). In words: Inhibition of LRRK2 in human Flp-In-T-REx-293 cells assessed as inhibition of ERM phosphorylation at 10 uM incubated for 1 hr in presence of LRRKtide by immunoblot analysis. Format: cell-based. Put shortly:
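Flp-in T-REx cells carrying GFP-tagged G14V-Rho were left uninduced or induced with 1 μg/ml doxycycline. At 7 h, compound at 10 μM was added for 1 h. Cells were lysed in SDS lysis buffer, run on 4–12% gels and immunoblotted with pan-phospho-ERM antibody (1 μg/ml in milk/TBST containing 10 μg/ml LRRKtide).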

For test [3], the target named is Mitogen-activated protein kinase 11 (Homo sapiens) (UniProt Q15759). As to the kind of experiment: Inhibition of p38beta MAPK (unknown origin) at 1 uM incubated for 30 mins in presence of [gamma-33P]ATP by multidrop micro reagent based assay relative to control; values are per cent of control.
Test [4] deals with MAP kinase-interacting serine/threonine-protein kinase 1 (Homo sapiens) (UniProt Q9BUB5). In words: Inhibition of MNK1 (unknown origin) at 1 uM incubated for 30 mins in presence of [gamma-33P]ATP by multidrop micro reagent based assay relative to control; values are per cent of control.
Test [5] has as its target Myosin light chain kinase, smooth muscle (Homo sapiens) (UniProt Q15746). In words: Inhibition of SmMLCK (unknown origin) at 1 uM incubated for 30 mins in presence of [gamma-33P]ATP by multidrop micro reagent based assay relative to control; values are per cent of control.
The target in test [6] is Serine/threonine-protein kinase PLK1 (Homo sapiens) (UniProt P53350). As to the kind of experiment: Inhibition of PLK1 (unknown origin) at 1 uM incubated for 30 mins in presence of [gamma-33P]ATP by multidrop micro reagent based assay relative to control; values are per cent of control.
Chain of Serine/threonine-protein kinase PLK1 (Homo sapiens) (P53350 whole entry): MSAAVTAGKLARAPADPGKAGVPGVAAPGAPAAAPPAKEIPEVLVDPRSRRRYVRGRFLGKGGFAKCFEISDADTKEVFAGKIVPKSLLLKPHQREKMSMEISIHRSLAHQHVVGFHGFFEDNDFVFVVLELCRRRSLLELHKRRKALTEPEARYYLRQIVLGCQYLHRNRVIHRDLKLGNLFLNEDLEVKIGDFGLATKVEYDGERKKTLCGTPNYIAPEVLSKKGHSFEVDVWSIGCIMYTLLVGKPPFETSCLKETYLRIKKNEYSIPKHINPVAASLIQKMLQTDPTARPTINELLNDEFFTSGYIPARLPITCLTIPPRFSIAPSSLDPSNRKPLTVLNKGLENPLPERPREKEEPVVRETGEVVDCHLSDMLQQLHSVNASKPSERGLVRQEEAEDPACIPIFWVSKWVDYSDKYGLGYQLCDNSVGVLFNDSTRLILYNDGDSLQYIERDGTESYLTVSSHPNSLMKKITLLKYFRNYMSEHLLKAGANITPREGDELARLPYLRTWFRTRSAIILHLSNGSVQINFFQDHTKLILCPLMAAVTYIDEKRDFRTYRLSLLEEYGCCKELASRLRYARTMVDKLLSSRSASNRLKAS
Test [7] concerns the target Serine/threonine-protein kinase Nek6 (Homo sapiens) (UniProt Q9HC98). In words: Inhibition of NEK6 (unknown origin) at 1 uM incubated for 30 mins in presence of [gamma-33P]ATP by multidrop micro reagent based assay relative to control; values are per cent of control.
The target in test [8] is T1, Mitogen-activated protein kinase kinase kinase kinase 2 (Homo sapiens) (UniProt Q12851).
T1 sequence (whole entry): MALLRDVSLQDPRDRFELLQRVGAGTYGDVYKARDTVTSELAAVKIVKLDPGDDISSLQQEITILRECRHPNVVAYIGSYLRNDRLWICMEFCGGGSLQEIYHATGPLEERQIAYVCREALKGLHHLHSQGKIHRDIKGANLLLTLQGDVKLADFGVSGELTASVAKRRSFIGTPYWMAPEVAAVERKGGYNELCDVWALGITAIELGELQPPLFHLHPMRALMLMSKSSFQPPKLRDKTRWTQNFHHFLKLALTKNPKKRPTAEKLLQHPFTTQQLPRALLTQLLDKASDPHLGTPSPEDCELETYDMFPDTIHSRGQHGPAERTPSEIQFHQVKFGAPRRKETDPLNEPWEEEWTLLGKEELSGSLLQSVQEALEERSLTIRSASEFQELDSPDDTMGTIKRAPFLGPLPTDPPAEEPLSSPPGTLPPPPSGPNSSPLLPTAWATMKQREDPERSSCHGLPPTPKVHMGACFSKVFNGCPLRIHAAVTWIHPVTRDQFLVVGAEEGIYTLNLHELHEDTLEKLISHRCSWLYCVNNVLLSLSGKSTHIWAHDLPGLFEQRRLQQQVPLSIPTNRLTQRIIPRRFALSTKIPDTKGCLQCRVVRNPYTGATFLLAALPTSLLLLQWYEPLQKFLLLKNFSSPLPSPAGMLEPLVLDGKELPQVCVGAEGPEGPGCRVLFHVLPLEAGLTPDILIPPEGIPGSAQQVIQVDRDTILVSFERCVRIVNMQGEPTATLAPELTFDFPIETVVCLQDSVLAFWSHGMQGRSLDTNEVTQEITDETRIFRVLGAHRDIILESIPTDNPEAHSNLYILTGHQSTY
In words: Inhibition of GCK (unknown origin) at 1 uM incubated for 30 mins in presence of [gamma-33P]ATP by multidrop micro reagent based assay relative to control.

For test [9], the target named is cAMP-dependent protein kinase (PKA) (Homo sapiens) (UniProt P22694+P17612+P22612). In words: Inhibition of PKA (unknown origin) at 1 uM incubated for 30 mins in presence of [gamma-33P]ATP by multidrop micro reagent based assay relative to control; values are per cent of control.

SMILES strings stand for the structures. Activity calls are given as the source filed them. The rule behind the calls is not given here.

Chain of Leucine-rich repeat serine/threonine-protein kinase 2 (Q5S007 whole entry): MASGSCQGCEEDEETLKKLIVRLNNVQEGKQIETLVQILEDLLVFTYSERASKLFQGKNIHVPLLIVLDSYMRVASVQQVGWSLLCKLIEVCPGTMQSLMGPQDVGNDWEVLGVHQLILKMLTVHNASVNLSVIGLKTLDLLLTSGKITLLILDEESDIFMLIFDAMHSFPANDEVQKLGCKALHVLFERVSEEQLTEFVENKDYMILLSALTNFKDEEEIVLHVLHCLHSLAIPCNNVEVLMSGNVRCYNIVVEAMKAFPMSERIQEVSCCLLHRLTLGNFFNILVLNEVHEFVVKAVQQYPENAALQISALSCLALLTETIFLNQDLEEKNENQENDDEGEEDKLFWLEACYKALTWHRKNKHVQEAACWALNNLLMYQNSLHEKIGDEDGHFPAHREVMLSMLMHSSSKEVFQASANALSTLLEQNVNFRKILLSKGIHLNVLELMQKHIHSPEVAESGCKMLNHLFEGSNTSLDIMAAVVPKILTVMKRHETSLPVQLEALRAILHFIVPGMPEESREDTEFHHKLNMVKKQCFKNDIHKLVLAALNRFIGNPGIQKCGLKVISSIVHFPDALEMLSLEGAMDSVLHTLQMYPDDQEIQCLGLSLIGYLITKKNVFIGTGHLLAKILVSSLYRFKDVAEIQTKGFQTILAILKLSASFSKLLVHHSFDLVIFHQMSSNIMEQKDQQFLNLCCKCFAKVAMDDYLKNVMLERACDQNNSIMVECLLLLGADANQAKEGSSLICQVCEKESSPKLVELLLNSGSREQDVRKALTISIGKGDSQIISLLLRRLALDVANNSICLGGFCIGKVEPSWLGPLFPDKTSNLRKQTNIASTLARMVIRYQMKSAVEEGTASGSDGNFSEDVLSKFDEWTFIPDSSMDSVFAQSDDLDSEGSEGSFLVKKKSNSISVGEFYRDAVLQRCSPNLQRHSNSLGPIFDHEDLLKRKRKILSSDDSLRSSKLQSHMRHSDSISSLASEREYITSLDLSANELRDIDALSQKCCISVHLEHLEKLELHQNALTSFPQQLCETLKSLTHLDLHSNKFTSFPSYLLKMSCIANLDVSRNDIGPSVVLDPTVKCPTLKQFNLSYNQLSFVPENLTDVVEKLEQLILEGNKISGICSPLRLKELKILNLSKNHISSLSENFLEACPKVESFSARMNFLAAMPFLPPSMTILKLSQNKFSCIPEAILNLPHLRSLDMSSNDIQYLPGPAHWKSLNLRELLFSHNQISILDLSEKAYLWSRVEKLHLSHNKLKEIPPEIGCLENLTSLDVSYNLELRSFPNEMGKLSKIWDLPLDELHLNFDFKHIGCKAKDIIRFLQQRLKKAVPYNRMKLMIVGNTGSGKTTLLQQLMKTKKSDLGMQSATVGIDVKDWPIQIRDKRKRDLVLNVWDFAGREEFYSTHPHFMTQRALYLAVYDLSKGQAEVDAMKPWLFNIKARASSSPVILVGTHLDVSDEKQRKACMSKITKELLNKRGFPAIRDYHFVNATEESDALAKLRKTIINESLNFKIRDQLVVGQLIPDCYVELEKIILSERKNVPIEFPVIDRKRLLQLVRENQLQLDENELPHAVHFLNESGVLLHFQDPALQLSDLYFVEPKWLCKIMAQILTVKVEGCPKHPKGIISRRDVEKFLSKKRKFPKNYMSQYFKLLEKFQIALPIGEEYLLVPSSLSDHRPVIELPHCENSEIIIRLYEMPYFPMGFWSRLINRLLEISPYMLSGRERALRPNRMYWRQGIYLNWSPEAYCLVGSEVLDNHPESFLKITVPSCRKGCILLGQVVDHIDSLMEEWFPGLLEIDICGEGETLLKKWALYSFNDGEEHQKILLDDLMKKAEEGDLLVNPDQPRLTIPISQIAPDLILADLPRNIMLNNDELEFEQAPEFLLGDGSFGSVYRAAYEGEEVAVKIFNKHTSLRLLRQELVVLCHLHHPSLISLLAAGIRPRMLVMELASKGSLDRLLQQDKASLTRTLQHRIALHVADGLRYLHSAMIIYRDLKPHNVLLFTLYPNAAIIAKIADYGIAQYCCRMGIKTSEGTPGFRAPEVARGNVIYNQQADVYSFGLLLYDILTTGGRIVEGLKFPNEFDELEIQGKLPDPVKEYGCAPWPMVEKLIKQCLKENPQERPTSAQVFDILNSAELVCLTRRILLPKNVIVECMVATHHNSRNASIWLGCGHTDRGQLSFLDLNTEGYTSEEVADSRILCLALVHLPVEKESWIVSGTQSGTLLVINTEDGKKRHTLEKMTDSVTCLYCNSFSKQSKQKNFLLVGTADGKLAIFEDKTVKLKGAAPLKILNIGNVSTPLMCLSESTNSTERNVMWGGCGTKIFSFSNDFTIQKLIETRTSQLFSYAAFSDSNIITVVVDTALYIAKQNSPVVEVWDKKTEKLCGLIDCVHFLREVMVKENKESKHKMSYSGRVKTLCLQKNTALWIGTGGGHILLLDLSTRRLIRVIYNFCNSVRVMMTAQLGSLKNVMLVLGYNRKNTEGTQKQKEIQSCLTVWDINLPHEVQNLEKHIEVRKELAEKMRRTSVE
Chain of Serine/threonine-protein kinase Nek6 (Homo sapiens) (Q9HC98 whole entry): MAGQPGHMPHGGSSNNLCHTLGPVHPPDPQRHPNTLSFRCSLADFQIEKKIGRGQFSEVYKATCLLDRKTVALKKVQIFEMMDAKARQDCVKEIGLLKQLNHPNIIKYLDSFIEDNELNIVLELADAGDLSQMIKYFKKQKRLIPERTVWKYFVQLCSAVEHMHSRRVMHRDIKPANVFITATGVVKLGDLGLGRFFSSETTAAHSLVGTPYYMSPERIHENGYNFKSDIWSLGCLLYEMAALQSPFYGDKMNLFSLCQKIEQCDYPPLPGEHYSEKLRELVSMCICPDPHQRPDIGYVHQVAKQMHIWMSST

In the case of `C[C@@H](N)[C@H]1CC[C@H](C(=O)Nc2ccncc2)CC1`, the inhibition entry in test [1] is “Active”. In addition, in test [2], the inhibition result was “inactive”.
On to `Cc1cncc2cccc(S(=O)(=O)N3CCCNC[C@@H]3C)c12`, for which the residual activity in [3] came out at 107%; in test [4] it was 50%; in test [5] it was 96%; in test [6], 105%; in [7], 99%; in test [8], 56%. Also, the residual activity in test [9] was determined as 76%. In test [1], the inhibition entry was “Active”. In [2], the inhibition result was “inactive”.
`CCn1c(-c2nonc2N)nc2cnc(Oc3cccc(NC(=O)c4ccc(OCCN5CCOCC5)cc4)c3)cc21` [GSK-269962A]: the residual activity is 113% in test [3]; 65% in test [5]; 105% in test [6]; 82% in test [7]; 78% in [8]; 22% in test [9]. In addition, the inhibition entry in test [2] was “inactive”.
For the compound `CCN(CC)CCNC(=O)c1c(C)[nH]c(/C=C2\C(=O)Nc3ccc(F)cc32)c1C`, the inhibition result in test [2] is “inactive”.
Consider `CC1=C(C(=O)Nc2cc3cn[nH]c3cc2F)C(c2ccc(C(F)(F)F)cc2)CC(=O)N1` (stereo not drawn), for which the residual activity stood at 97% in test [3]; 91% in test [4]; 73% in test [5]; 102% in test [6]; 87% in test [7]; 97% in [8]. Also, in test [9], the residual activity is 88%. Besides, the inhibition entry in [1] was “Active”. In addition, the inhibition result in test [2] is “inactive”.
